Assay outcomes deposited in PubChem BioAssay by several laboratories.
In the library only some 2.1% were active in any assay of this set; here they are far more common.
UCH37 DUB inh = blocks the human deubiquitinase UCH37. inhibition, % (no concentration beside the values). 330,000 compounds, 0.33% hits. Q9Y5K5. purified proteasome/UCH37, Ub-AMC cleavage fluorescence;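 active = mean inhibition over replicate wells above about 20%, limit read from the data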;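 note: 0% = compound-free wells with enzyme and 100% = wells lacking proteasome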
Target sequence (Q9Y5K5 whole entry, looked up): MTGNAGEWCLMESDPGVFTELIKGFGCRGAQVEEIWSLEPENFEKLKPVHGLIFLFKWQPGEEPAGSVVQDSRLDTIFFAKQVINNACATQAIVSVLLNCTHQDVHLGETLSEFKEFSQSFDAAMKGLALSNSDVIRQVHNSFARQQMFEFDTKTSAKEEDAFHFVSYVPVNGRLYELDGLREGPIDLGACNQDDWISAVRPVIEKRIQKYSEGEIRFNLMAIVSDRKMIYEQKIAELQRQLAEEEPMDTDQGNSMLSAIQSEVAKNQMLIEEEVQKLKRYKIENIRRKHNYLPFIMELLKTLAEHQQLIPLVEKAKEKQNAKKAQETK
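Material: human UCH37 enzyme supplied as purified proteasome complex / Amount: 0.15 nM proteasome as dispensed / Buffer or medium: pH 7.4 Tris-HCl (50 mM) with ovalbumin, ATP-MgCl2, DTT / Times: preincubation 30 min, reaction 25 min, room temperature / Technique: AMC fluorescence from Ub-AMC cleavage, excitation 355 nm, emission 460 nm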
iPSC survival up = hiPSC single-cell survival enhancement; ATPlite luminescence; 100% = ROCK inhibitor wells, 0% = DMSO; survival enhancement, % at 20 µM; 360,000 compounds, 0.044% hits; AID 602274; in the data active = survival enhancement above about 18%;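 note: cells exposed to compounds for 16 hours before the ATP read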
CRFBP-R2 agonist = CRF-BP/CRF-R2 complex agonism; activation, % at 13.2 µM; 350,000 compounds, 0.46% hits; HEK293 CRF-R2/CRF-BP, calcium dye fluorescence (FLIPR); percent of saturating CRF peptide response;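 active = activation of at least 50%, plus an integration ratio under a set limit after plate pattern correction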;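 note: plate controls were neutral control wells without compound for no effect and CRF at EC100 for full effect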
CRFBP-R2 block = CRF-BP/CRF-R2 complex antagonism; 350,000 compounds, 0.59% hits; HEK293 CRF-R2/CRF-BP, CRF-induced calcium fluorescence; inhibition, % at 11.8 µM; AID 588475;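 active = inhibition of the ligand-induced calcium signal above about 50% at the single tested concentration, limit read from the data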
H9c2 protect = myocardial damage modulation in H9c2 cells. 360,000 compounds, 0.63% hits. H9c2 cardiomyocytes, H2O2 injury protection, ATPLite, 2 h. AID 588492. protection from H2O2 cell death, % at 20 µM;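 active = compounds giving at least 50% protection of heart cells from peroxide-induced death in the single-dose screen, raw or plate-pattern-corrected value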;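 note: 0% = DMSO wells with peroxide and 100% = DMSO wells without peroxide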
beta cell repl = inducers of beta-cell replication in MIN6 cells; MIN6 cells proliferation, ATPlite luminescence, 48 h; cells starved in 0.2% serum; 100% = growth in 10% serum; proliferation, % at 10 µM; 330,000 compounds, 0.29% hits; AID 2380;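 active = compounds whose signal lies at least 3.5 SD above the mean of all wells on their plate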;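 note: 0% = DMSO-treated cells in low-serum medium and 100% = 10% serum control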
* hit, by the source's call; · = no result shown.

SMILES	UCH37 DUB inh	iPSC survival up	CRFBP-R2 agonist	CRFBP-R2 block	H9c2 protect	beta cell repl
CCCNc1ccc(C(=O)OCC)cc1[N+](=O)[O-]	7	0	-8	61*	-14	0
COc1cc(/C=N/NC(=O)c2nc(C)cc(C)n2)ccc1O	·	3	165*	-157	2	0
CC(C)CSC1=NSC2=NC(=O)/C(=C\c3ccccc3)C(=N)N12	2	0	27	31	-24	-7
C=CCn1c(O)c(C(CC)=Nc2ccccc2NC(=O)CC)c(=O)[nH]c1=O	3	3	-1	76*	2	4
CCCCCCCCNS(=O)(=O)CCNCc1ccc(OC)cc1	·	2	-1	115*	-16	·
O=C(CCc1nnc2ccc(NCc3ccco3)nn12)N1CCN(c2ccccc2F)CC1	0	0	2	52*	-2	0
O=C(COC(=O)COc1ccc(Cl)cc1Br)NCc1cccs1	2	-1	-1	53*	-3	-3
COC(=O)c1ccc(/C(O)=C(\C#N)c2nc3ccccc3s2)cc1	·	1	43	51*	-12	-3
CCN1CCc2nc3sc(C(=O)N4CCc5ccccc5C4)c(N)c3cc2C1	2	0	0	-3	16	1
CCC(=O)/C=C1/Sc2ccc(OC)cc2N1CC	15	-1	0	-18	-9	-1
COc1ccc(C=NNc2cc(C)nc(N3CCOCC3)n2)cc1OC	9	·	·	·	·	·
O=C(N/N=C/c1cn(-c2ccccc2)nc1-c1cccs1)c1ccncc1	·	-2	0	-24	54*	0
COc1ccc2[nH]cc(C(=O)CN3CCCCC3)c2c1	-1	0	59*	-15	1	0
COc1ccccc1N1C(C)=CC(=C(C#N)c2nc3ccccc3s2)C=C1C	1	-1	109*	-90	-6	-6
CCOC(=O)N1CCC(NC(=O)c2cc3c(-c4ccc(OC)c(OC)c4)nn(C)c3s2)CC1	-26	-4	-1	5	63*	0
Cc1cnc(NC(=O)CSc2nc3ccccc3c(=O)[nH]2)s1	2	-2	-1	0	59*	-3
CCOC(=O)c1sc(NC(=O)CN(CC(C)C)CC(C)C)c(C(=O)OCC)c1C	1	-2	-1	74*	-11	-6
CCn1cc(C=NNC(=O)c2csc3ccccc23)c(C)n1	3	·	·	·	·	·
Cc1[nH]n(-c2ccccc2)c(=O)c1C=NN1C(=O)c2cccc3cccc(c23)C1=O	13	·	·	·	·	·
Cc1ccc(S(=O)(=O)N2CCN(C(=O)COc3ccc(C)nc3[N+](=O)[O-])CC2)c(C)c1	2	-1	-1	78*	10	0
NC(=NO)c1ccc(Oc2ccccc2Cl)c([N+](=O)[O-])c1	4	·	·	·	·	·
CCC(C)c1ccccc1OCCCCN1CCCC1 (stereo not drawn)	31*	0	0	-35	0	0
CCOc1ccc2[nH]c(=O)c(CN(CCO)C(c3nnnn3C3CCCCC3)C(C)C)cc2c1 (stereo not drawn)	·	-1	24	-52	103*	·
Cc1ccc(C=Nn2c(-c3ccccn3)n[nH]c2=S)o1	3	·	·	·	·	·
CCN(CC(=O)Nc1c(F)cccc1F)C(=O)CCc1nc2ccccc2c(=O)[nH]1	1	0	1	-1	64*	0
SMILES	UCH37 DUB inh	iPSC survival up	CRFBP-R2 agonist	CRFBP-R2 block	H9c2 protect	beta cell repl
COc1cccc(Nc2nc3ccccc3n3nnnc23)c1	-58	6	0	-36	68*	-3
O=c1[nH]nc(Cc2ccccc2)c2ccccc12	1	3	2	-3	64*	0
COc1cccc(C(=O)N/N=c2\oc3c(OC)cccc3cc2C(=O)NCc2ccccc2)c1	·	3	4	-11	76*	0
CCCS(=O)(=O)c1c(S(=O)(=O)CCC)c2c(C)cccn2c1C(N)=O	0	-4	0	-6	3	-1
CC(=NNC(=O)c1nnn(-c2nonc2N)c1C(C)C)c1ccc2ccccc2c1	4	·	·	·	·	·
Nc1ccc(Cc2ccccn2)cc1	-1	3	-3	32	-2	-2
Cc1ccc(S(=O)(=O)Nc2ccc3cc([N+](=O)[O-])ccc3c2[N+](=O)[O-])cc1	10	1	6	81*	-10	·
O=C(O)C1C2C=CC(O2)C1C(=O)Nc1ccc(S(=O)(=O)Nc2ccccc2)cc1 (stereo not drawn)	2	4	0	54*	5	-2
O=C(COC(=O)c1ccc(S(=O)(=O)NCc2ccco2)cc1)Nc1ncc(Cl)cc1Cl	1	0	1	8	8	0
Cc1cccc(C)c1NC(=O)Cc1cccs1	1	0	1	78*	-2	1
O=C(c1cc(-c2ccncc2)nc2ccc(Cl)cc12)N1CCN(Cc2ccc3c(c2)OCO3)CC1	3	2	3	-34	36	-1
CC(C)(C)C(=O)C=c1sc(=Cc2ccc(-c3ccc([N+](=O)[O-])cc3)o2)c(=O)n1CC(=O)NC(N)=O	11	·	·	·	·	·
N#C/C(=C/c1ccccc1)C(=O)NCc1ccccc1	4	1	-2	-31	26	-2
O=C1c2ccccc2C(=O)c2c1cccc2-n1nnc2ccccc21	0	0	0	13	-3	-1
Cc1cc(C)nc(-n2nc(C)cc2NC(=O)c2cccc(S(=O)(=O)N(C)C)c2)n1	5	·	-1	-10	·	-1
Cc1ccc(CN2CCN(C3CCC3)CC2CCO)cc1 (stereo not drawn)	0	1	1	5	7	-2
O=C(NCCCO)C(=O)Nc1cc2c3c(c1)CCN3C(=O)CC2	2	0	-1	78*	-1	-4
Cc1cc(C)c2nc(N3CCN(C)CC3)c(C#N)cc2c1	-80	21*	-4	0	-1	-3
Cn1nccc1C(=O)Nc1sc2c(c1C(N)=O)CCCC2	-390	-1	2	18	-17	3
COc1ccccc1NS(=O)(=O)c1cccc(C(=O)NN=Cc2cn(-c3ccccc3)nc2-c2ccccc2)c1	-16	·	·	·	·	·
CCOC(=O)/C(=C\C=C1/Sc2ccccc2N1CC)C(C)=O	15	0	313*	-370	-3	·
CCC1(c2ccccc2)NC(=O)N(CC(=O)Nc2ccc(OC)nc2)C1=O (stereo not drawn)	·	0	93*	-62	5	1
Oc1ccc2nnc3c(Br)cnn3c2c1	·	0	146*	-64	-2	2
CCOC(=O)C1CCN(C(=O)c2ccco2)CC1	4	1	-1	-30	5	-1
Cc1ccc(/C=N/NC(=O)c2c(-c3ccccc3)noc2C)c(O)c1	·	0	·	·	54*	-7
COc1ccc(C=NNc2cc(C)nc(N3CCOCC3)n2)c(OC)c1	-1	·	·	·	·	·
CCCCC(C(=O)O)C(C)CC(=O)Nc1nncs1 (stereo not drawn)	1	0	3	77*	-2	-1
